Assay outcomes (PubChem BioAssay)
Hits are enriched below; roughly 2.5% of the tested compounds scored in any of these assays.
ABHD5-PLIN5 inh: inhibitors of human ABHD5-perilipin-5 interaction. Split G. princeps luciferase complementation, luminescence, 4 h. inhibition, % at 4 µM. Q00G26+Q8WTS1. 360,000 tested, 0.78% active;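 active = inhibition above the mean inhibition across every tested compound plus 3 SD, cut at about 22% in these data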;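 note: 0% = DMSO only wells and the 100% control is not disclosed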
NadD block: NadD (S. aureus) enzyme inhibition; inhibition, % at 20 µM; purified NadD enzyme, colorimetric absorbance read-out; 360,000 tested, 0.78% active; in the data active = inhibition above about 26%
SENP1 inh: SENP1 (human) catalytic domain inhibition | AID 624204 | 360,000 tested, 0.21% active | Q9P0U3 | recombinant SENP1 catalytic domain, CyPet-SUMO1-YPet FRET cleavage | inhibition, % at 10 µM;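 active = inhibition at least 30% at 10 µM, raw YFP signal under a set limit, fluorescence ratio 0.5 to 1.5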;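 note: 0% = enzyme with DMSO and 100% = no enzyme wells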
Target sequence (Q9P0U3 419-644 limits assumed): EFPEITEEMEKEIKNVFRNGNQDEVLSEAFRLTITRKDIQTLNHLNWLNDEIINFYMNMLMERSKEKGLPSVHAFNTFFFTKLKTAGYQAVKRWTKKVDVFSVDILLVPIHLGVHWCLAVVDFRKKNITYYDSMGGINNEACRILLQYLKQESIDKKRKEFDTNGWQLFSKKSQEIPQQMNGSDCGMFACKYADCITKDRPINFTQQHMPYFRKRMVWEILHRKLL
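Compound: 10 µM single point, 0.5% DMSO; Test system: hSENP1 catalytic domain, recombinant; Timing: 50 min reaction at room temperature; Technique: FRET, CFP and YFP emission; Control set: no-enzyme wells low, DMSO-plus-enzyme wells high control.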
GRK2 inh: blocks RNA aptamer binding to human GRK2 | P25098 | bead flow cytometry, FAM-aptamer displacement from GRK2 | inhibition of aptamer binding, % at 10 µM | 330,000 tested, 0.59% active | AID 488847;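 active = inhibition of aptamer binding above 40%, roughly 3 SD of noise, on plates passing a quality check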;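 note: median bead fluorescence of bound FAM aptamer so fluorescent compounds give negative values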
B2AR ag: activates human beta-2 adrenergic receptor causing internalization; Am2.2-beta2AR cells, FAP receptor internalization, flow cytometry; response, % (test concentration not listed); 340,000 tested, 0.43% active;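 active = response above a set limit, near 3 SD of response in nonfluorescent compounds, cut at about 42% in these data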
Target sequence (P07550 whole entry, looked up): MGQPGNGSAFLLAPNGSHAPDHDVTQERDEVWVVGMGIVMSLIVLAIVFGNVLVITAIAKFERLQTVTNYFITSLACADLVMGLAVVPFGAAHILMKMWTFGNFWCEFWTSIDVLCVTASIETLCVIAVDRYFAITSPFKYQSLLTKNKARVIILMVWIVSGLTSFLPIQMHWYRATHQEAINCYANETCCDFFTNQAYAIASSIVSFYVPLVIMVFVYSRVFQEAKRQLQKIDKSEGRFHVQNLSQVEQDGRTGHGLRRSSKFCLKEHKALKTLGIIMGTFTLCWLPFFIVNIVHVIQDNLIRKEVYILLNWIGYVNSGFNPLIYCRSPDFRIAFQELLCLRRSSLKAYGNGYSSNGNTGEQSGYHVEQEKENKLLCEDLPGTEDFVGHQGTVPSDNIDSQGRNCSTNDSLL
GRK2 CP1: confirmation of human GRK2 inhibitors displacing RNA aptamer | AID 504451 | aptamer displacement, % at 10 µM | 2,000 tested, 4% active | bead-bound GRK2, FAM-aptamer displacement, flow cytometry | shares compounds with GRK2 inh;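 active = aptamer displacement above 40%, near three times the noise of non-fluorescent compounds, on plates passing quality checks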;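 note: negative values mostly reflect intrinsic compound fluorescence rather than true enhancement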
FAM quench CP1: counter-screen for GRK2 aptamer inhibitors: fluorescent aptamer quenchers; Carboxyfluorescein RNA aptamer on beads, flow cytometry quenching; hits give low values; shares compounds with GRK2 inh; AID 504580; 2,000 tested, under 10 active; fluorescence response (% of DMSO), % at 10 µM;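 active = compounds that quench the bead-bound fluorescent RNA probe, cutting fluorescence to under half of the solvent control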;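 note: counterscreen run without GRK2 so only probe quenching by compound is measured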
The depositor's hits bear a star.

How did COc1cc(/C=C2/CCCC(C(=O)C(F)(F)F)=C2O)ccc1O do in these assays?
ABHD5-PLIN5 inh: 3; NadD block: -3; SENP1 inh: -49; GRK2 inh: 0; B2AR ag: 21

What do the screens show for `CN(C)CCCn1cnc2c1c(=O)[nH]c(=O)n2Cc1ccccc1`?
ABHD5-PLIN5 inh: 4; NadD block: -4; SENP1 inh: 1; GRK2 inh: 99*; B2AR ag: 7; GRK2 CP1: -1; FAM quench CP1: 92

How did CC(C)(C)c1ccc(C(=O)N2CCC2(C)C(=O)NCc2cccc3ccccc23)cc1 (centres undefined) do in these assays?
ABHD5-PLIN5 inh: -22; NadD block: -11; SENP1 inh: -1

How did O=C(COC(=O)Cc1ccc(-c2ccccc2)cc1)NCc1ccc(F)cc1 do in these assays?
ABHD5-PLIN5 inh: -5; NadD block: 6; SENP1 inh: 4; GRK2 inh: 8; B2AR ag: 1; GRK2 CP1: -1; FAM quench CP1: 99

What do the screens show for `COc1ccc(/C=C2\SC(=O)N(CC(=O)Nc3cccc(C)c3)C2=O)cc1O`?
ABHD5-PLIN5 inh: 6; NadD block: 1; SENP1 inh: -3; GRK2 inh: 3; B2AR ag: 8

How did COc1ccc(CNC(=O)C2COc3ccccc3O2)c(OC)c1 (centres undefined) do in these assays?
ABHD5-PLIN5 inh: -3; NadD block: -12; SENP1 inh: 2; GRK2 inh: 4; B2AR ag: 6; GRK2 CP1: -3; FAM quench CP1: 99

How did CCOC(=O)C1(C)CCCN(C(=O)c2snnc2C)C1 (centres undefined) do in these assays?
ABHD5-PLIN5 inh: -14; NadD block: 0; SENP1 inh: 0

Results for CC(C)CN1C(=O)c2ccc(NC(=O)c3cccs3)cc2C1=O ?
ABHD5-PLIN5 inh: -4; NadD block: -8; SENP1 inh: 2; GRK2 inh: 1; B2AR ag: -5

What do the screens show for `COc1cc(/C=C(\NC(=O)c2ccccc2)C(=O)NC(C(=O)O)c2ccccc2)cc(OC)c1OC` (centres undefined)?
ABHD5-PLIN5 inh: 3; NadD block: -4; SENP1 inh: -2; GRK2 inh: 3; B2AR ag: 3

How did O=C(COc1ccc(Br)cc1)N(Cc1nnc(-c2ccccc2Cl)o1)C1CC1 do in these assays?
ABHD5-PLIN5 inh: 4; NadD block: -1; SENP1 inh: -1

How did COc1cc2nc(-c3cccs3)oc(=O)c2cc1OC do in these assays?
ABHD5-PLIN5 inh: 3; NadD block: -4; SENP1 inh: -1; GRK2 inh: 74*; B2AR ag: -7; GRK2 CP1: -1; FAM quench CP1: 100

Results for CCCCNC(=O)C(NC(=O)Cc1cc(C(F)(F)F)cc(C(F)(F)F)c1)C(=O)c1ccccc1 (centres undefined) ?
ABHD5-PLIN5 inh: -5; SENP1 inh: -13

How did C[C@H](CO)N1C[C@H](C)[C@@H](CN(C)CC2CC2)Oc2c(NC(=O)Cc3ccccc3)cccc2C1=O do in these assays?
ABHD5-PLIN5 inh: 12; NadD block: -4; SENP1 inh: 1; GRK2 inh: 4; B2AR ag: 3

Results for CC(C)C[C@@H](CN1CCC[C@@H]1CN1C(=S)NC[C@@H]1Cc1ccccc1)N1C[C@H](Cc2ccc(O)cc2)N(CCc2ccccc2)C1=S ?
ABHD5-PLIN5 inh: 5; NadD block: 19; SENP1 inh: -1

How did Cc1ccccc1C1c2[nH]c3ccccc3c2C[C@H]2C(=O)N(C3CCN(Cc4ccccc4)CC3)CC(=O)N12 (some centres undefined) do in these assays?
ABHD5-PLIN5 inh: 7; NadD block: 11; SENP1 inh: -20; GRK2 inh: 0; B2AR ag: 13; GRK2 CP1: -20; FAM quench CP1: 105

What do the screens show for `COc1ccc(-c2sc3cc(OC)c(OC)cc3c2C#CC2(O)CCCCC2)cc1`?
ABHD5-PLIN5 inh: -8; NadD block: -13; SENP1 inh: -1; GRK2 inh: 83*; B2AR ag: 6; GRK2 CP1: -3; FAM quench CP1: 96

What do the screens show for `C[C@@H]1O[C@@H](O[C@H]2[C@H](Oc3cc(O)c4c(c3)OC(c3ccc(O)cc3)CC4=O)O[C@H](CO)[C@@H](O)[C@@H]2O)[C@H](O)[C@H](O)[C@H]1O` (some centres undefined)?
ABHD5-PLIN5 inh: 2; NadD block: -7; SENP1 inh: 0; GRK2 inh: 0; B2AR ag: 7

Results for CN(CC(=O)Nc1ccc(F)cc1)C(=O)COC(=O)c1nc(Cl)ccc1Cl ?
ABHD5-PLIN5 inh: 7; NadD block: 4; SENP1 inh: 1

Results for COc1cccc(NC(=O)[C@H](NC(=O)[C@@H]2Cc3ccccc3CN2)c2ccccc2)c1 ?
ABHD5-PLIN5 inh: -4; NadD block: -2; SENP1 inh: -4; GRK2 inh: 5; B2AR ag: 5

Results for CCN1CCOC(CC(=O)Nc2ccc([N+](=O)[O-])cc2)C1=O (centres undefined) ?
ABHD5-PLIN5 inh: 7; NadD block: -6; SENP1 inh: 1; GRK2 inh: 0; B2AR ag: 4

What do the screens show for `Cc1noc(NS(=O)(=O)c2ccc(NC(=O)c3cc4ccccc4o3)cc2)c1C`?
ABHD5-PLIN5 inh: 2; NadD block: -2; SENP1 inh: 1; GRK2 inh: 5; B2AR ag: -5

Results for Cn1cc(C(=O)c2ccc(Cl)cc2Cl)cc1C(=O)N/N=C(\N)COc1ccccc1 ?
ABHD5-PLIN5 inh: 5; NadD block: -2; SENP1 inh: 1; GRK2 inh: 58*; B2AR ag: -3; GRK2 CP1: 0; FAM quench CP1: 101

Results for Cc1nc(C(=O)NCc2ccccc2)sc1C1(C)CC(c2ccccc2)=NO1 (centres undefined) ?
ABHD5-PLIN5 inh: -15; NadD block: -11; SENP1 inh: 2; GRK2 inh: 2; B2AR ag: -1; GRK2 CP1: -1; FAM quench CP1: 101

What do the screens show for `CCOc1ccccc1NC(=O)CSc1n[nH]c(N)n1`?
ABHD5-PLIN5 inh: 0; NadD block: 2; SENP1 inh: 1; GRK2 inh: 0; B2AR ag: -7

What do the screens show for `O=C(OCC(=O)N1CCN(C(=O)c2ccco2)CC1)c1ccccc1`?
ABHD5-PLIN5 inh: -2; NadD block: -1; SENP1 inh: 0; GRK2 inh: 78*; B2AR ag: -6; GRK2 CP1: -3; FAM quench CP1: 111

Results for O=C(NCCC1=CCCCC1)C1CCN(c2nnc(-n3cccc3)s2)CC1 ?
ABHD5-PLIN5 inh: -6; NadD block: 2; SENP1 inh: 0; GRK2 inh: 3; B2AR ag: -19; GRK2 CP1: -2; FAM quench CP1: 98

How did CC(C)c1nc2oc3c(NCC4CCCO4)ncnc3c2c2c1CCC2 (centres undefined) do in these assays?
ABHD5-PLIN5 inh: 2; NadD block: 1; SENP1 inh: 1; GRK2 inh: 1; B2AR ag: 9
